Bounds are passed on as bounds.

In assay [1] the test system is eIF-2-alpha kinase GCN2 (Homo sapiens), Q9P2K8 [S808G]. Nature of the assay: Competitive binding affinity to GCN2 kinase domain 2 S808G mutant (unknown origin) at 10 uM in presence of ATP relative to control. In short, it runs like this: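 In vitro ATP-site competition binding format, run as one member of a diverse 128-kinase profiling panel. Each compound was tested at a single concentration across the whole panel.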

Assay [2] concerns the target T1, Inhibitor of nuclear factor kappa-B kinase subunit epsilon (Homo sapiens) (UniProt Q14164).
T1 sequence (whole entry): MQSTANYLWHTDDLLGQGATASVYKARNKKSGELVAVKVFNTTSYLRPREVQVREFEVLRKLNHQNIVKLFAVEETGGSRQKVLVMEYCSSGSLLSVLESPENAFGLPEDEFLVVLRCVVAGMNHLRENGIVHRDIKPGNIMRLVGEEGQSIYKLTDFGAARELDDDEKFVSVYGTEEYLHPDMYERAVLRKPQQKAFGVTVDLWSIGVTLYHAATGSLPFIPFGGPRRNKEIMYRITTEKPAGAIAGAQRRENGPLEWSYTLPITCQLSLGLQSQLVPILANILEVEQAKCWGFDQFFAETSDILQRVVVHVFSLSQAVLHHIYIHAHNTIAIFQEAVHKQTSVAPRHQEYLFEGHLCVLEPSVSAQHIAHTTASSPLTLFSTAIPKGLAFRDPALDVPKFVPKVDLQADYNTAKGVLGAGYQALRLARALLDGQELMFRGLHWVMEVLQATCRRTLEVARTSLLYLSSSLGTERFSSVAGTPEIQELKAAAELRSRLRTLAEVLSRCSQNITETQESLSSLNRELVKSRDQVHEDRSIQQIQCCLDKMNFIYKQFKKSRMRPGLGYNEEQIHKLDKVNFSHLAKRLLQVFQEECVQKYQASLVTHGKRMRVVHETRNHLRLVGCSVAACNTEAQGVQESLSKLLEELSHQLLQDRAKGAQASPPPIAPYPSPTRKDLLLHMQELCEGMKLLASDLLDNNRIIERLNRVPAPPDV
Nature of the assay: Competitive binding affinity to IKKepsilon (unknown origin) at 10 uM in presence of ATP relative to control.

Assay [3] has as its system Epidermal growth factor receptor (Homo sapiens), P00533 [L861Q]. Description: Competitive binding affinity to EGFR L861Q mutant (unknown origin) at 10 uM in presence of ATP relative to control. In short, it runs like this:
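In vitro ATP-site competition binding assay, part of profiling against a diverse panel of 128 kinases. Each compound was tested at a single concentration of 10 µM. Kinome selectivity was summarized as S15 selectivity scores.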

Assay [4] addresses Mitogen-activated protein kinase kinase kinase 20 (Homo sapiens) (UniProt Q9NYL2). Description: Competitive binding affinity to ZAK (unknown origin) at 10 uM in presence of ATP relative to control.
Assay [5] addresses T2, Bone morphogenetic protein receptor type-2 (Homo sapiens) (UniProt Q13873).
T2 sequence (whole entry): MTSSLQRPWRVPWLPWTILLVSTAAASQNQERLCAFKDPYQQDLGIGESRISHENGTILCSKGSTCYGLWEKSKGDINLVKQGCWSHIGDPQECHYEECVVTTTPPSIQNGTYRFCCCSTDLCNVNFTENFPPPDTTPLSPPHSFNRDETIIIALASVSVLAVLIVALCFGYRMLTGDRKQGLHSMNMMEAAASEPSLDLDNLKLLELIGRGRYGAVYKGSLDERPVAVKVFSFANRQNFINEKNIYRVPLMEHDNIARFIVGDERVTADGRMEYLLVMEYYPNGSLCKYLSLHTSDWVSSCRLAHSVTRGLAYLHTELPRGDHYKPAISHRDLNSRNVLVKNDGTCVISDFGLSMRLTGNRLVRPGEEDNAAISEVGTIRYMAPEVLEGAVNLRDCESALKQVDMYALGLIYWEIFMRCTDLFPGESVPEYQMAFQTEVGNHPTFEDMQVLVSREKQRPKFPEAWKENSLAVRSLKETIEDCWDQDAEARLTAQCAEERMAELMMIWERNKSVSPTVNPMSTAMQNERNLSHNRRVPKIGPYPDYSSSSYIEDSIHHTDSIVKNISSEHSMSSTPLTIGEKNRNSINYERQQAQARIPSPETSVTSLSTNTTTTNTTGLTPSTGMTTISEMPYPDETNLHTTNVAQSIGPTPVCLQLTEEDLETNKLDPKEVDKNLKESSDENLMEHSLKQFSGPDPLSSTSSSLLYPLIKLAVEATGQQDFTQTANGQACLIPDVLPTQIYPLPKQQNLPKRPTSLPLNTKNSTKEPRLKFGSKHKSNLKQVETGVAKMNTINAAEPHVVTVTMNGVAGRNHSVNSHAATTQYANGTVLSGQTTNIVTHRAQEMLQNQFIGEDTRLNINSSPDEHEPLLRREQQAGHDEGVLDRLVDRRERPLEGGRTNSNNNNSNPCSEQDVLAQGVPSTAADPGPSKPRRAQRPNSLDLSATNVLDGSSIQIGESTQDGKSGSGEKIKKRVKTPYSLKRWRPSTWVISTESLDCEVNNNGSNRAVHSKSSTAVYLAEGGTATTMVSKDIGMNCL
Description: Competitive binding affinity to BMPR2 (unknown origin) at 10 uM in presence of ATP relative to control.

Assay [6] has as its target Ribosomal protein S6 kinase alpha-6 (Homo sapiens) (UniProt Q9UK32). Description: Competitive binding affinity to RPS6KA6 kinase domain 2 (unknown origin) at 10 uM in presence of ATP relative to control.
The target of assay [7] is T3, cGMP-dependent protein kinase 1 (Homo sapiens) (UniProt Q13976).
T3 sequence (whole entry): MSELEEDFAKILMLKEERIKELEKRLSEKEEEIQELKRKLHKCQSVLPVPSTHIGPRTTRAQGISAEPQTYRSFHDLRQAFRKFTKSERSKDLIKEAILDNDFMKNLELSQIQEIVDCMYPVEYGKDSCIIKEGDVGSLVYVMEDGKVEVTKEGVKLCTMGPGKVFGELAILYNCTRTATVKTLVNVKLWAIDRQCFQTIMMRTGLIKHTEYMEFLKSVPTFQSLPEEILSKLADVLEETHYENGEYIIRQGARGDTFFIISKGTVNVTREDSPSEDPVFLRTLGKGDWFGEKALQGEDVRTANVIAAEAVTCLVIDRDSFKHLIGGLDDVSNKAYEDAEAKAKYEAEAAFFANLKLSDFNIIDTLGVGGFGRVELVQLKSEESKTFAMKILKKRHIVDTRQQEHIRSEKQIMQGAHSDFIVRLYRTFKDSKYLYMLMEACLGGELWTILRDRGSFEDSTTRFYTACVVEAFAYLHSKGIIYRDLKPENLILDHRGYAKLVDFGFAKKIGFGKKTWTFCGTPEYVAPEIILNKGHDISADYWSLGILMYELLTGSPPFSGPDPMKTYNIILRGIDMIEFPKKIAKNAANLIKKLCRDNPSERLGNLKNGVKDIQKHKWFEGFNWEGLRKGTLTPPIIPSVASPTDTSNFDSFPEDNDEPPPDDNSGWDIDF
Description: Competitive binding affinity to PRKG1 (unknown origin) at 10 uM in presence of ATP relative to control.

Sequence of Ribosomal protein S6 kinase alpha-6 (Homo sapiens) (Q9UK32 whole entry, the tested form may be a part): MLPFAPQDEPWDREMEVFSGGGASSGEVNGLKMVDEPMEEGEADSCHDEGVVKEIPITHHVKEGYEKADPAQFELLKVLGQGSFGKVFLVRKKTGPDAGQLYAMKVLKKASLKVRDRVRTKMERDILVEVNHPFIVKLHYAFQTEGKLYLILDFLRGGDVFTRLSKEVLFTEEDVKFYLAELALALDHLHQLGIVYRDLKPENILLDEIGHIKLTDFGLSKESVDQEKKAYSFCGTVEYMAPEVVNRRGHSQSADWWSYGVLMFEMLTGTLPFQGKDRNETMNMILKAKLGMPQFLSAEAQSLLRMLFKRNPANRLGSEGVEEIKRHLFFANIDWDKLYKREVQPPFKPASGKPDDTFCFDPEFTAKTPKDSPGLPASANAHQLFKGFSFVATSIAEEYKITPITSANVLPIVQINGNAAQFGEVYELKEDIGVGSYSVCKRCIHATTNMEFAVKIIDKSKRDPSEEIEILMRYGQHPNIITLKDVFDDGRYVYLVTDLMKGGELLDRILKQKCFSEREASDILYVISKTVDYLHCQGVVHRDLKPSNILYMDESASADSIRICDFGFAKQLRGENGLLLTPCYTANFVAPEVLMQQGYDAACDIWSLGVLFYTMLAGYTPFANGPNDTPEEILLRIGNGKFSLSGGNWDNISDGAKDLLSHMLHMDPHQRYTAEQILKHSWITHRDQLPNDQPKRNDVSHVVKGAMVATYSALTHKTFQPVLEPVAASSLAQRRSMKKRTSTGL
Sequence of Epidermal growth factor receptor (Homo sapiens), P00533 [L861Q] (P00533 whole entry L861Q): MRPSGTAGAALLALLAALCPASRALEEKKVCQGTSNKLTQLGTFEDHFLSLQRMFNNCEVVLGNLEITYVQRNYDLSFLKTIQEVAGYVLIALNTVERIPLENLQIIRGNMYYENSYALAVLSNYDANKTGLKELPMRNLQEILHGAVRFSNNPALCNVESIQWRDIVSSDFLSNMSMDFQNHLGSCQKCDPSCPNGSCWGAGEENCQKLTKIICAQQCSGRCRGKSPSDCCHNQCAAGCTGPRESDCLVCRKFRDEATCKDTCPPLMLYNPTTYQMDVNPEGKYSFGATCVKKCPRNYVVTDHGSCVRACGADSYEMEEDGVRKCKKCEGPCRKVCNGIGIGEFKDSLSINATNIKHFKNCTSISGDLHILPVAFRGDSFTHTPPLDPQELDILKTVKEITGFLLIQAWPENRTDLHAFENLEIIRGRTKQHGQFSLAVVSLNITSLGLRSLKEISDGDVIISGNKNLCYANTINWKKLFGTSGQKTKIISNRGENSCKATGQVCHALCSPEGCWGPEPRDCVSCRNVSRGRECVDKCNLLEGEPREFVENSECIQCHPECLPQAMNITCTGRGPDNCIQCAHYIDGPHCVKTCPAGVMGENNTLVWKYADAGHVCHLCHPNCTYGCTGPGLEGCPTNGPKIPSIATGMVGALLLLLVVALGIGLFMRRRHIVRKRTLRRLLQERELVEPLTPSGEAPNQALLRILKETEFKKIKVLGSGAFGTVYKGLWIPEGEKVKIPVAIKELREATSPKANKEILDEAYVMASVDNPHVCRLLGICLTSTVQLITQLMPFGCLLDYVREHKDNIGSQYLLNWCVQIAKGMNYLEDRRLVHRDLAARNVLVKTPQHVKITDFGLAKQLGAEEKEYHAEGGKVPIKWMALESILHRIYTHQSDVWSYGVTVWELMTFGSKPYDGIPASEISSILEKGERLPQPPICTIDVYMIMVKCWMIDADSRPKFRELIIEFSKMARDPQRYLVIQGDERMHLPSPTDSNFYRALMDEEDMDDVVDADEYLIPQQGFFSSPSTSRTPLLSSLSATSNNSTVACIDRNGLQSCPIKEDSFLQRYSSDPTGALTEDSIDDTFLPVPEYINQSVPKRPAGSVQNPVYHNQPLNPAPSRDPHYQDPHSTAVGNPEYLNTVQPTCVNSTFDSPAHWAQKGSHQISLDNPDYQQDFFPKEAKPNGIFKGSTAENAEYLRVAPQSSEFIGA
Sequence of eIF-2-alpha kinase GCN2 (Homo sapiens), Q9P2K8 [S808G] (Q9P2K8 whole entry S808G, the tested form may be a part): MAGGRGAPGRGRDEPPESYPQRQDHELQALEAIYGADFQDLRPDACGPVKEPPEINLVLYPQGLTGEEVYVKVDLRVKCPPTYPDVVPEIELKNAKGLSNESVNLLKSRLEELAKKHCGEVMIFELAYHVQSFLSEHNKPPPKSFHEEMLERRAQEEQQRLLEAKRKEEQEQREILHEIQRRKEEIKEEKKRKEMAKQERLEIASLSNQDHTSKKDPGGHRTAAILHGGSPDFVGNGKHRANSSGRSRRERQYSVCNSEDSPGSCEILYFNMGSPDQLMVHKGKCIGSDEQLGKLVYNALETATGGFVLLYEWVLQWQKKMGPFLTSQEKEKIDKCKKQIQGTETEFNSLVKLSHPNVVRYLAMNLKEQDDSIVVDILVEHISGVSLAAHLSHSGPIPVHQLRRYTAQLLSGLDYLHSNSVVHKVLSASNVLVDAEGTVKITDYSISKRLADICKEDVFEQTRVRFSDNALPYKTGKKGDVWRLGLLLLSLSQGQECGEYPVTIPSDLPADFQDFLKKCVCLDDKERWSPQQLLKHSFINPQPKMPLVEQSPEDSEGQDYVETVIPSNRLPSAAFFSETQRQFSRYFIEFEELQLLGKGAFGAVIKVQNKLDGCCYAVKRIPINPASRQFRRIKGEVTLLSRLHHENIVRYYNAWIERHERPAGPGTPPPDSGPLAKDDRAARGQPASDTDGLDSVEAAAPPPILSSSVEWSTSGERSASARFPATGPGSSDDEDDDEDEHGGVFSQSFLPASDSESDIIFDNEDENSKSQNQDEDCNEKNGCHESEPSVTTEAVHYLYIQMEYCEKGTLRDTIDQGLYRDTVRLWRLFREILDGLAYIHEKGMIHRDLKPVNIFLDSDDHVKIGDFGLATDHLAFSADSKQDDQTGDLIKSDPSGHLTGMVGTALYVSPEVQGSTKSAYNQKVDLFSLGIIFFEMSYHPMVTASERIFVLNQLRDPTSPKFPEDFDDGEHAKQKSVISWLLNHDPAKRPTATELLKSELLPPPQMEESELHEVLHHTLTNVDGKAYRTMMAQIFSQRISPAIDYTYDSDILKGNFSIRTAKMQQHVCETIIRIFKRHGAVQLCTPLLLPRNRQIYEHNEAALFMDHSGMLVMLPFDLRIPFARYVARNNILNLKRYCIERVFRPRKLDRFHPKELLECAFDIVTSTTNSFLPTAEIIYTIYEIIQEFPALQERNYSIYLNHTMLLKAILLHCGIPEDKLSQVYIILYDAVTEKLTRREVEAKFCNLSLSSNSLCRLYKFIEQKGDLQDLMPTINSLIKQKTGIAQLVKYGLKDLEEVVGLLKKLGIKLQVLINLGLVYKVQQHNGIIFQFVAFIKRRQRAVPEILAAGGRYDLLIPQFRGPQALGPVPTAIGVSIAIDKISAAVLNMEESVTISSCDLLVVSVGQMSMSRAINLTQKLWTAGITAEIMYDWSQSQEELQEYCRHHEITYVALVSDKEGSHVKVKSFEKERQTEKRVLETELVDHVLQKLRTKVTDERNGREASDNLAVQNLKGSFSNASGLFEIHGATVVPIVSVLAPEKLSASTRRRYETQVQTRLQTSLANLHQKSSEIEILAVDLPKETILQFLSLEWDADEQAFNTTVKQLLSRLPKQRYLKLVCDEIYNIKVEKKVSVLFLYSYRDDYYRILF
Sequence of Mitogen-activated protein kinase kinase kinase 20 (Homo sapiens) (Q9NYL2 2-800 limits assumed): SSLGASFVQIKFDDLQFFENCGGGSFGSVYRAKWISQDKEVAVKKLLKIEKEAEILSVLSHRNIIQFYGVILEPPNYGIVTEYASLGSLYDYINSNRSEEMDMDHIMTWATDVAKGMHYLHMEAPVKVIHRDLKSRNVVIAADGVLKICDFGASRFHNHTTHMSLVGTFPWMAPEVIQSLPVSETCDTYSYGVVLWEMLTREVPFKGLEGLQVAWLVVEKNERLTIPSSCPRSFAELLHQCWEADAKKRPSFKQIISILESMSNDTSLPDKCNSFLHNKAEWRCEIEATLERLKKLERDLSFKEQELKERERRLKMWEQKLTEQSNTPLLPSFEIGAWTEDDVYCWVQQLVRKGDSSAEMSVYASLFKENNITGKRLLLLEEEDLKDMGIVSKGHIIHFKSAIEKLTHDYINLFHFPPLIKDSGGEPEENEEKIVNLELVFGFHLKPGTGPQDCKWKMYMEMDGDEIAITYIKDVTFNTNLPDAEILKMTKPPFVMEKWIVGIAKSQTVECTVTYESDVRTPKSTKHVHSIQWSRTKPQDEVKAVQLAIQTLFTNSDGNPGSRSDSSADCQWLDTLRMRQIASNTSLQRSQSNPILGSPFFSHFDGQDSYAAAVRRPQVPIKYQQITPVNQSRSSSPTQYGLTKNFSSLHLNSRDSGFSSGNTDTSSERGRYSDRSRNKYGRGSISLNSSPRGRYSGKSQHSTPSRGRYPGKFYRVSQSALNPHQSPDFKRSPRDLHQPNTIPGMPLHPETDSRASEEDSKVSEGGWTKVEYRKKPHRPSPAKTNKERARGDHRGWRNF

As to `CS(=O)(=O)CCCOc1cccc2c1ccn2-c1ccnc(N[C@H]2CC[C@H](C(=O)N3CCC(O)CC3)CC2)n1`, the inhibition in assay [1] is over 85%.
For `O[C@H]1CC[C@H](Nc2nccc(-n3ccc4ccccc43)n2)CC1`, the inhibition is under 50% in assay [2]; 83% in assay [1]; under 50% in assay [3]; under 50% in assay [4]; under 50% in assay [5]; 84% in assay [6]. Also, the inhibition in assay [7] was under 50%.
With `O[C@H]1CC[C@H](Nc2nccc(-n3ncc4ccccc43)n2)CC1`, the inhibition in assay [2] was under 50%; in assay [1], 100%; in assay [3], under 50%; in assay [4], under 50%; in assay [5] it was under 50%; in assay [6], 100%. In addition, the inhibition in assay [7] was under 50%.
Take `O[C@H]1CC[C@H](Nc2nccc(-c3n[nH]c4ccccc34)n2)CC1`: the values for the inhibition in assay [1], in assay [3] and in assay [7] were 100%, under 50% and under 50%, respectively.
In the case of `O[C@H]1CC[C@H](Nc2nccc(-n3nnc4ccccc43)n2)CC1`, the inhibition in assay [2] is under 50%; in assay [1] it was 99%; in assay [3], under 50%; in assay [4], 76%; in assay [5] it was 85%; in assay [6] it was 100%. The inhibition in assay [7] is under 50%.

The values above are taken from ChEMBL document CHEMBL2424622, “Development of amino-pyrimidine inhibitors of c-Jun N-terminal kinase (JNK): kinase profiling guided optimization of a 1,2,3-benzotriazole lead” (Bioorg Med Chem Lett, 2013).
